Measurements taken from ChEMBL document CHEMBL3286113, “New potent antibacterial oxazolidinone (MRX-I) with an improved class safety profile” (J Med Chem, 2014).
In brackets after ≈: the same amount, converted by molar mass.

Tests used:
[1] = tested on: Staphylococcus aureus; experiment: Antibacterial activity against linezolid-resistant Staphylococcus aureus isolate 4184; format: functional
[2] = tested on: Streptococcus mitis; experiment: Antibacterial activity against Streptococcus mitis; format: functional
[3] = Half life in male rat at 15 mg/kg, po; format: ADME, organism-based; set-up: dose 15 mg/kg, route oral; details: in vivo
[4] = tested on: Streptococcus constellatus; experiment: Antibacterial activity against Streptococcus constellatus; format: functional
[5] = Elimination half life in fasted human at 300 mg, po administered as single dose; format: ADME, organism-based; details: in vivo, read-out: beta t1/2 (converted)
How it was run: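 Healthy volunteers (12; six of each sex) in a three-period Latin-square crossover. Each received single oral doses of 300, 600 and 900 mg under fasting conditions, with a 1-week washout between doses. Parameters from a noncompartmental model.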

[6] = tested on: Staphylococcus aureus; experiment: Antibacterial activity against methicillin-sensitive Staphylococcus aureus ATCC 29213 in mouse thigh infection model assessed as reduction of log10 CFU per thigh at 80 mg/kg, po; format: functional
How it was run: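 Mouse thigh infection with S. aureus ATCC29213 (MSSA), 10 animals per dosing group. Oral doses were 5, 10, 20, 40 and 80 mg/kg. The read-out was log CFU per thigh after treatment, and the reduction (ΔLogCFU/thigh) was reported.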

[7] = tested on: L5178Y; experiment: Mutagenicity in mouse tk +/- L5178Y cells assessed as increase in gene mutation frequency at 62.5 to 1000 ug/mL in presence of S9 fraction
[8] = tested on: Homo sapiens; experiment: Toxicity in human assessed as change in RBC count at 600 to 800 mg, po administered as single dose with meal on day 1 and day 15 followed by bid with meal on day 2 to day 14 measured during compound treatment; format: organism-based; details: in vivo
[9] = tested on: Rattus norvegicus; experiment: Toxicity in female rat assessed as effect on reticulocyte count at 200 to 300 mg/kg/day, po bid administered for 4 weeks (reference value: 1.48%); format: organism-based; set-up: route oral; details: in vivo, 672 h
[10] = tested on: Staphylococcus aureus; experiment: Antibacterial activity against methicillin-resistant Staphylococcus aureus isolate 0605 in mouse thigh infection model assessed as reduction of log10 CFU per thigh at 10 mg/kg, po; format: functional
[11] = Oral bioavailability in rat; format: ADME, organism-based; details: in vivo
[12] = tested on: Staphylococcus aureus; experiment: Antibacterial activity against methicillin-resistant Staphylococcus aureus isolate 0605 in mouse thigh infection model assessed as reduction of log10 CFU per thigh at 40 mg/kg, po; format: functional
[13] = Cmax in human at 600 mg, po administered as single dose with meal measured on day 1; format: ADME, organism-based; set-up: dose 600 mg, route oral; details: in vivo
How it was run: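 Randomized, double-blind, placebo-controlled multiple-dose study in 32 healthy subjects, half male and half female. Each dose was taken with a meal, at 600 or 800 mg, 28 doses over 15 days. A single dose on days 1 and 15 gave full PK; BID (Q12h) dosing ran on days 2–14.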

[14] = Cmax in female rat at 45 mg/kg, po; format: ADME, organism-based; set-up: dose 45 mg/kg, route oral; details: in vivo
[15] = tested on: Homo sapiens; experiment: Toxicity in fasted human at 50 to 1800 mg, po; format: organism-based; details: in vivo
How it was run: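 Randomized, double-blind, placebo-controlled single ascending dose study in healthy Chinese subjects under fasting conditions. Eight groups received single oral doses of 50, 100, 200, 400, 800, 1200, 1600 or 1800 mg, with tolerability assessed.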

[16] = AUC (0 to 24 hrs) in human at 800 mg, po administered as single dose with meal measured on day 1; format: ADME, organism-based; set-up: dose 800 mg, time < 24 hr, route oral; details: plasma
How it was run: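 Randomized, double-blind, placebo-controlled multiple-dose study in 32 healthy subjects (half male, half female). Subjects took 28 oral doses of 600 or 800 mg over 15 days, each with a meal. A single dose was given on days 1 and 15 for full PK, and doses were given Q12h from day 2 to day 14. AUC0−24 was measured on days 1 and 15.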

[17] = tested on: Streptococcus pneumoniae; experiment: Antibacterial activity against penicillin intermediate-sensitive Streptococcus pneumoniae ATCC 49619 clinical isolate; format: functional
[18] = tested on: Streptococcus pneumoniae; experiment: Bactericidal activity against penicillin-sensitive Streptococcus pneumoniae; format: functional
[19] = tested on: Rattus norvegicus; experiment: Toxicity in female rat assessed as effect on mean corpuscular volume at 100 mg/kg/day, po bid administered for 4 weeks (reference value: 53.72 fL); format: organism-based; set-up: route oral; details: in vivo, 672 h
[20] = tested on: Staphylococcus aureus; experiment: Antibacterial activity against methicillin-sensitive Staphylococcus aureus ATCC 29213; format: functional
[21] = tested on: Staphylococcus aureus; experiment: Antibacterial activity against methicillin-sensitive Staphylococcus aureus; format: functional
[22] = tested on: Staphylococcus epidermidis; experiment: Antibacterial activity against methicillin-sensitive Staphylococcus epidermidis; format: functional
[23] = tested on: Rattus norvegicus; experiment: Toxicity in female rat assessed as effect on WBC count at 200 to 300 mg/kg/day, po bid administered for 4 weeks (reference value: 3.66 x 10^9/L); format: organism-based; set-up: route oral; details: in vivo, 672 h
[24] = tested on: Rattus norvegicus; experiment: Toxicity in female rat assessed as effect on hematocrit level at 20 mg/kg/day, po bid administered for 4 weeks (reference value: 39.08%); format: organism-based; set-up: route oral; details: in vivo, 672 h
[25] = tested on: Rattus norvegicus; experiment: Toxicity in rat assessed as mortality at 200 mg/kg, po bid administered for 4 weeks measured on day 14; format: organism-based; set-up: dose 200 mg/kg, route oral; details: in vivo, 672 h
How it was run: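 Rats, 10 per gender per group, given drug orally twice daily at 20, 100 and 200/300 mg/kg/day for 4 weeks, then a 4-week recovery period. The top dose of 200 mg/kg/day was raised to 300 mg/kg/day on day 15. The comparator was dosed the same way at 100 and 200 mg/kg/day. Monitoring covered mortality, body weight, hematology and bone marrow, with blood taken for TK on days 1, 14 and 28.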

[26] = tested on: Staphylococcus aureus; experiment: Antibacterial activity against methicillin-resistant Staphylococcus aureus isolate 0605 in mouse thigh infection model assessed as reduction of log10 CFU per thigh at 5 mg/kg, po; format: functional
[27] = tested on: Rattus norvegicus; experiment: Toxicity in female rat assessed as effect on reticulocyte count at 20 mg/kg/day, po bid administered for 4 weeks (reference value: 1.48%); format: organism-based; set-up: route oral; details: in vivo, 672 h
[28] = Half life in male rat at 5 mg/kg, iv; format: ADME, organism-based; set-up: dose 5 mg/kg, route intravenous; details: in vivo
[29] = tested on: Staphylococcus aureus; experiment: Antibacterial activity against methicillin-resistant Staphylococcus aureus isolate 0605; format: functional
[30] = tested on: Enterococcus faecalis; experiment: Antibacterial activity against vancomycin-resistant Enterococcus faecalis isolate EFL 4041 in po dosed mouse systemic infection model; format: functional; details: isolate EFL 4041, po
[31] = tested on: Staphylococcus aureus; experiment: Antibacterial activity against methicillin-resistant Staphylococcus aureus isolate 0612; format: functional
[32] = Half life in female rat at 5 mg/kg, iv; format: ADME, organism-based; set-up: dose 5 mg/kg, route intravenous; details: in vivo
[33] = tested on: Enterococcus faecalis; experiment: Antibacterial activity against vancomycin-sensitive/high-level gentamycin-resistant Enterococcus faecalis isolate HH22 in po dosed mouse systemic infection model; format: functional; details: EnGen0297, po
[34] = tested on: Rattus norvegicus; experiment: Toxicity in female rat assessed as effect on lymphocyte count at 100 mg/kg/day, po bid administered for 4 weeks (reference value: 74.8%); format: organism-based; set-up: route oral; details: in vivo, 672 h
[35] = AUC (0 to t) in male rat at 5 mg/kg, po; format: ADME, organism-based; set-up: dose 5 mg/kg, route oral; details: plasma
How it was run: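 Rat PK by gender, with single oral doses of 5, 15 and 45 mg/kg and an iv dose of 5 mg/kg. Tmax, Cmax, T1/2 and AUC0−t were reported per gender.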

[36] = tested on: Enterococcus; experiment: Bacteriostatic activity against vancomycin-sensitive Enterococcus; format: functional

`O=C1C=CN(c2c(F)cc(N3C[C@H](CNc4ccon4)OC3=O)c(F)c2F)CC1` [CONTEZOLID] gave an MIC [1] greater than 16 µg/mL, an MIC50 [2] of 0.5 µg/mL (≈ 1.22 µM) and an MIC90 [2] of 1 µg/mL (≈ 2.45 µM). The half-life [3] was 1.18 h, the MIC50 [4] was 0.5 µg/mL (≈ 1.22 µM) and the MIC90 [4] was 1 µg/mL (≈ 2.45 µM). The half-life [5] was 2.18 h, the deltalog10CFU [6] was 3.73 and the Activity [7] was “Non-toxic”. For the same compound, the Activity [8] was “Non-toxic”, the Activity [9] was 1.26% and the deltalog10CFU [10] was 2.47. For the same compound, the bioavailability [11] was 109%, the deltalog10CFU [12] was 4.13 and the Cmax [13] was 20300 ng/mL. For the same compound, the Cmax [14] was 50000 ng/mL, the Activity [15] was “Non-toxic” and the AUC(0-t) at 24 h [16] was 91800 ng·h/mL. The MIC [17] was 1 µg/mL (≈ 2.45 µM), the MIC50 [18] was 0.5 µg/mL (≈ 1.22 µM) and the MIC90 [18] was 0.5 µg/mL (≈ 1.22 µM). The Activity [19] was 54.78 fL, the MIC [20] was 1 µg/mL (≈ 2.45 µM) and the MIC [21] was 0.5 µg/mL (≈ 1.22 µM). The MIC50 [21] was 0.5 µg/mL (≈ 1.22 µM), the MIC90 [21] was 0.5 µg/mL (≈ 1.22 µM) and the MIC [22] was 0.25 µg/mL (≈ 0.612 µM). For the same compound, the MIC50 [22] was 0.25 µg/mL (≈ 0.612 µM), the MIC90 [22] was 0.5 µg/mL (≈ 1.22 µM) and the Activity [23] was 2.72 ×10⁹ /L. For the same compound, the Activity [24] was 37.16%, the Activity [25] was “Toxic” and the deltalog10CFU [26] was 2.45. For the same compound, the Activity [27] was 1.3%, the half-life [28] was 0.99 h and the MIC [29] was 2 µg/mL (≈ 4.9 µM). The ED50 [30] was 6.2 mg/kg, the MIC [31] was 2 µg/mL (≈ 4.9 µM) and the half-life [32] was 1.51 h. For the same compound, the ED50 [33] was 7.4 mg/kg, the Activity [34] was 78.8% and the AUC(0-t) [35] was 10200 ng·h/mL. The MIC50 [36] was 1 µg/mL (≈ 2.45 µM) and the MIC90 [36] was 1 µg/mL (≈ 2.45 µM).
